We go through four compounds from ChEMBL document CHEMBL2424622, “Development of amino-pyrimidine inhibitors of c-Jun N-terminal kinase (JNK): kinase profiling guided optimization of a 1,2,3-benzotriazole lead” (Bioorg Med Chem Lett, 2013).

For assay [1], the target named is Bone morphogenetic protein receptor type-1A (Homo sapiens) (UniProt P36894). Kind of assay: Competitive binding affinity to BMPR1A (unknown origin) at 10 uM in presence of ATP relative to control.
Assay [2] has as its target cAMP-dependent protein kinase catalytic subunit beta (Homo sapiens) (UniProt P22694). Nature of the assay: Competitive binding affinity to PKAC-beta (unknown origin) at 10 uM in presence of ATP relative to control. The procedure, abridged: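 In vitro ATP-site competition binding assay across a diverse panel of 128 kinases, with compound tested at a single concentration. Kinase selectivity scores (S15) were calculated from the panel profiles.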

Assay [3] addresses Non-receptor tyrosine-protein kinase TYK2 (Homo sapiens) (UniProt P29597). Nature of the assay: Competitive binding affinity to TYK2 kinase domain 2 (unknown origin) at 10 uM in presence of ATP relative to control.
The target of assay [4] is T1, Mitogen-activated protein kinase kinase kinase kinase 3 (Homo sapiens) (UniProt Q8IVH8).
T1 sequence (whole entry): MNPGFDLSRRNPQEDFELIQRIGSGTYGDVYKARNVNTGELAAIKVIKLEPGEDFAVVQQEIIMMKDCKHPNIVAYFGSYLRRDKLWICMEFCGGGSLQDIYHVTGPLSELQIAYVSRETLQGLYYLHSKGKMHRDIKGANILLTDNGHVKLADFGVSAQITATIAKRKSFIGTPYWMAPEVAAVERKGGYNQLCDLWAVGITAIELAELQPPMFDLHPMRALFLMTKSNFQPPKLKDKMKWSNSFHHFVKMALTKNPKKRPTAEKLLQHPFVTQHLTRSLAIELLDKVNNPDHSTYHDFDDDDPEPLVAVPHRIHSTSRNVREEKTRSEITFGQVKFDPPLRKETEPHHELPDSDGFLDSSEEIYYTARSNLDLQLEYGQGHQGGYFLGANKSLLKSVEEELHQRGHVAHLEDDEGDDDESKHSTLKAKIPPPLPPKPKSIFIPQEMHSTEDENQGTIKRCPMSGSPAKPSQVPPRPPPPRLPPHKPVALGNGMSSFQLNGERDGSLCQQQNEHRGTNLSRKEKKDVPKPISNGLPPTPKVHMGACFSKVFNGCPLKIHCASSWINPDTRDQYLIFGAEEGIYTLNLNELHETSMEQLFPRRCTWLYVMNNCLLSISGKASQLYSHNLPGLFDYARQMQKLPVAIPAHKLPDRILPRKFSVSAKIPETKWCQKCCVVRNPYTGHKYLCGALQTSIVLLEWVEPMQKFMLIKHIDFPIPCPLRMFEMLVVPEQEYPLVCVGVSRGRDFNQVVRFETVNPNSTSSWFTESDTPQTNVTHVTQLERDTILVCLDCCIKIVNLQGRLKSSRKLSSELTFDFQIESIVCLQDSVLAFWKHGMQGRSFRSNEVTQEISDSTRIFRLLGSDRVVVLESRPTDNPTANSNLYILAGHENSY
Nature of the assay: Competitive binding affinity to MAP4K3 (unknown origin) at 10 uM in presence of ATP relative to control.

Assay [5] has as its target Insulin receptor-related protein (Homo sapiens) (UniProt P14616). Nature of the assay: Competitive binding affinity to INSRR (unknown origin) at 10 uM in presence of ATP relative to control.
Assay [6] has as its target Casein kinase II subunit alpha' (Homo sapiens) (UniProt P19784). Nature of the assay: Competitive binding affinity to CSNK2A2 (unknown origin) at 10 uM in presence of ATP relative to control. The essentials:
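In vitro ATP-site competition binding assay across a diverse panel of 128 kinases, with each compound tested at a single concentration. Kinase binding is expressed relative to control.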

Assay [7] addresses SRSF protein kinase 2 (Homo sapiens) (UniProt P78362). Nature of the assay: Competitive binding affinity to SRPK2 (unknown origin) at 10 uM in presence of ATP relative to control.
The target in assay [8] is Cyclin-dependent kinase 3 (Homo sapiens) (UniProt Q00526). Kind of assay: Competitive binding affinity to CDK3 (unknown origin) at 10 uM in presence of ATP relative to control.
Assay [9] addresses Serine/threonine-protein kinase N1 (Homo sapiens) (UniProt Q16512). Kind of assay: Competitive binding affinity to PKN1 (unknown origin) at 10 uM in presence of ATP relative to control.
In assay [10] the target is T2, Serine/threonine-protein kinase DCLK2 (Homo sapiens) (UniProt Q8N568).
T2 sequence (whole entry): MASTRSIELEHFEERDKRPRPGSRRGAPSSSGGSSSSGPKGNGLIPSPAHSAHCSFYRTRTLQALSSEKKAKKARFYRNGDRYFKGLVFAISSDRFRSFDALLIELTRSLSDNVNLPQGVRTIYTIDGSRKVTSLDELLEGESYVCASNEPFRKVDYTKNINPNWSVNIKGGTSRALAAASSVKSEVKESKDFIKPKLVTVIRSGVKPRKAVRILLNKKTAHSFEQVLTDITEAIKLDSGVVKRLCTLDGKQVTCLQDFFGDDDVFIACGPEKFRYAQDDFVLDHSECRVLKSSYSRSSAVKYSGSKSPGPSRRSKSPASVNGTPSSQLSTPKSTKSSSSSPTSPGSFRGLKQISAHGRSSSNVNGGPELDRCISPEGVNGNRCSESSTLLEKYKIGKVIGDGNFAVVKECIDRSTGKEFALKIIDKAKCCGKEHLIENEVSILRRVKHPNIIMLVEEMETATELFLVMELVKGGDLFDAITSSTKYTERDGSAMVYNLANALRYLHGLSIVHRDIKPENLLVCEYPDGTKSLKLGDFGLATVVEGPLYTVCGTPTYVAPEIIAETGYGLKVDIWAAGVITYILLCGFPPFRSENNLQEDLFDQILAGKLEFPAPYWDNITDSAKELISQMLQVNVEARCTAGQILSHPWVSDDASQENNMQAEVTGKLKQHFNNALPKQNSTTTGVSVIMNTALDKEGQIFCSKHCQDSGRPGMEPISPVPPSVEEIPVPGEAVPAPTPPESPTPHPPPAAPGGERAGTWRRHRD
Kind of assay: Competitive binding affinity to DCAMKL2 (unknown origin) at 10 uM in presence of ATP relative to control.

In general, inhibition refers to the change of the read-out against control, counted positive when it falls. Regarding `O[C@H]1CC[C@H](Nc2nccc(-c3n[nH]c4ccccc34)n2)CC1`, the inhibition was under 50% in assay [1]; under 50% in assay [2]; 86% in assay [3]; 97% in assay [4]; 98% in assay [5]; 98% in assay [6].

For `O[C@H]1CC[C@H](Nc2nccc(-n3ccc4ccccc43)n2)CC1`, the inhibition in assay [7], in assay [1], in assay [2], in assay [3], in [8] and in [4] was under 50% throughout. In addition, the inhibition in assay [5], in assay [9], in [10] and in [6] was under 50% each time.

As for `O[C@H]1CC[C@H](Nc2nccc(-n3ncc4ccccc43)n2)CC1`, the inhibition in assay [7], in assay [1], in assay [2], in [3], in assay [8] and in assay [4] was under 50% each time. Also, the inhibition in [5] was under 50%; in assay [9], under 50%; in assay [10] it was under 50%; in assay [6] it was 86%.

Consider `O[C@H]1CC[C@H](Nc2nccc(-n3nnc4ccccc43)n2)CC1`, for which the inhibition in [7] was under 50%; in [1] it was under 50%; in assay [2], under 50%; in assay [3], under 50%; in assay [8], 75%; in [4], under 50%. For the same compound, the inhibition in assay [5], in [9], in [10] and in assay [6] was under 50% throughout.
